The results in this text go back to ChEMBL document CHEMBL4706580, “4-Amino-1,2,4-triazole-3-thione-derived Schiff bases as metallo-β-lactamase inhibitors” (Eur J Med Chem, 2020).

SMILES strings stand for the structures. The source made the active and inactive calls. The calls are words filed in the database; no cut-off is given here.

Series [1] can be described thus: Inhibition of beta-lactamase IMP-1 (unknown origin) expressed in Escherichia coli BL21(DE3) using imipenem as substrate by measuring substrate hydrolysis at 100 uM by spectrophotometric analysis. The gist of the method: (§1)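 Purified enzyme (overproduced in E. coli BL21(DE3), pET-9a; ion-exchange and gel filtration), 1-70 nM final. Reporter substrate 150 μM imipenem, read at 300 nm, 30 °C, 50 mM HEPES pH 7.5. Single-point screen at 100 or 200 μM; Ki from v0/vi vs [I] (0.5–1,000 μM final) assuming competitive inhibition, or Dixon plot. Triplicate.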

Series [2] has as its system Escherichia coli. The series is described as follows: Antibacterial activity against NDM-1 producing Escherichia coli in presence of colistin by broth microdilution method. The format is functional.
In series [3] the test system is HeLa. Description: Cytotoxicity in human HeLa cells assessed as cell lysis upto 250 uM incubated for 72 hrs by membrane integrity assay. The format is cell-based.
Series [4] deals with Escherichia coli. Description: Synergistic antibacterial activity against NDM-1 producing Escherichia coli assessed ass MIC of ceftazidime/avibactam at 32 ug/ml in presence of colistin by broth microdilution method. It is filed as functional. Conditions: dose 32 µg/ml.
The subject of series [5] is Escherichia coli. Description: Synergistic antibacterial activity against NDM-1 producing Escherichia coli assessed as MIC of ceftazidime at 32 ug/ml in presence of colistin by broth microdilution method. The format is functional. Conditions: dose 32 µg/ml. In general terms: Dilution methods test growth across graded concentrations, often in twofold steps.
Series [6] relates to Escherichia coli. The series is described as follows: Synergistic antibacterial activity against NDM-1 producing Escherichia coli assessed ass MIC of ceftazidime/avibactam at 32 ug/ml by broth microdilution method. It is filed as functional. The settings on record: dose 32 µg/ml. The essentials: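 MIC of ceftazidime-avibactam (avibactam fixed at 4 µg/mL) by CLSI broth microdilution in Mueller-Hinton broth. Used the NDM-1-producing multidrug-resistant E. coli clinical isolate SI-001M at 5 × 10⁴ CFU/well, with and without inhibitor at a fixed 32 µg/ml. No colistin added. Triplicate determinations.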

Series [7] in a line: Inhibition of beta-lactamase IMP-1 (unknown origin) expressed in Escherichia coli BL21(DE3) using imipenem as substrate by measuring substrate hydrolysis at 200 uM by spectrophotometric analysis. The essentials:
as §1

Series [8] in a line: Inhibition of beta-lactamase VIM4 (unknown origin) expressed in Escherichia coli BL21(DE3) using imipenem as substrate by measuring substrate hydrolysis by spectrophotometric analysis. The gist of the method:
as §1

Series [9] is described as follows: Inhibition of beta-lactamase L1 (unknown origin) expressed in Escherichia coli BL21(DE3) using nitrocefin as substrate by measuring substrate hydrolysis at 200 uM preincubated for 30 mins by spectrophotometric analysis.
Series [10] concerns Escherichia coli. The series is described as follows: Synergistic antibacterial activity against NDM-1 producing Escherichia coli assessed as MIC of imipenem at 32 ug/ml in presence of colistin by broth microdilution method. The format is functional. The settings on record: dose 32 µg/ml.
For series [11], the system named is Escherichia coli. Description: Synergistic antibacterial activity against NDM-1 producing Escherichia coli assessed as MIC of meropenem at 32 ug/ml in presence of colistin by broth microdilution method. It is filed as functional. Conditions: dose 32 µg/ml. The gist of the method: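 Broth microdilution per CLSI in Mueller-Hinton broth against a multidrug-resistant NDM-1-producing E. coli clinical isolate (SI-001M), inoculum 5 × 10⁴ CFU/well. […] Run in triplicate.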

Series [12] can be described thus: Inhibition of beta-lactamase NDM-1 (unknown origin) expressed in Escherichia coli LZ2310 assessed as potentiation of ceftazidime antibacterial activity by measuring ceftazidime induced diameter of inhibition zone at 80 uM incubated for 18 hrs by disk diffusion method (reference value: 15 mm). The essentials:
(§2)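 Efflux-deficient E. coli LZ2310 (NorE, MdfA, AcrA knocked out) carrying pLB-II with the cloned MBL gene. Mueller-Hinton, CLSI disk diffusion; antibiotic disks (30 µg cefoxitin for VIM-2, 10 µg ampicillin for VIM-4, 30 µg ceftazidime for NDM-1/IMP-1) loaded with inhibitor in DMSO (≤15 µL). Zone diameter after 18 h, 35 ± 1 °C; DMSO and 220 µg EDTA controls. Triplicate.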
On the technique in general: A growth-free zone around the sample is the usual read-out of agar diffusion tests.

The subject of series [13] is Escherichia coli. Description: Synergistic antibacterial activity against NDM-1 producing Escherichia coli assessed as MIC of ceftazidime at 32 ug/ml by broth microdilution method. Conditions: dose 32 µg/ml. The format is functional.
The subject of another series is HUVEC. The series is described as follows: Cytotoxicity in human HUVEC cells assessed as reduction in cell viability upto 100 uM incubated for 72 hrs by MTT assay. The format is cell-based.
Series [14] in a line: Inhibition of beta-lactamase VIM2 (unknown origin) expressed in Escherichia coli BL21(DE3) using imipenem as substrate by measuring substrate hydrolysis at 200 uM by spectrophotometric analysis. The essentials:
as §1

A short description of series [15]: Inhibition of beta-lactamase VIM2 (unknown origin) expressed in Escherichia coli BL21(DE3) using imipenem as substrate by measuring substrate hydrolysis at 100 uM by spectrophotometric analysis. The essentials:
as §1

The nature of series [16]: Inhibition of beta-lactamase VIM-2 (unknown origin) expressed in Escherichia coli LZ2310 assessed as potentiation of cefoxitin antibacterial activity by measuring cefoxitin induced diameter of inhibition zone at 80 uM incubated for 18 hrs by disk diffusion method (reference value: 14 mm). The gist of the method: as §2
The test system of series [17] is Escherichia coli. The series is described as follows: Synergistic antibacterial activity against NDM-1 producing Escherichia coli assessed as MIC of imipenem at 32 ug/ml by broth microdilution method. It is filed as functional. The settings on record: dose 32 µg/ml.
Series [18] in a line: Inhibition of beta-lactamase NDM1 (unknown origin) expressed in Escherichia coli BL21(DE3) using cefotaxime/nitrocefin as substrate by measuring substrate hydrolysis by spectrophotometric analysis. The essentials:
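His-tagged enzyme from E. coli BL21(DE3) pET-15b, affinity-purified, 1-70 nM final. Reporter substrate 120 μM cefotaxime (260 nm) or 100 μM nitrocefin (482 nm), 30 °C, 50 mM HEPES pH 7.5. Inhibitor 0.5–1,000 μM final; competitive Ki from v0/vi vs [I] slope or Dixon plot. Triplicate.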

Series [19] deals with Escherichia coli. Description: Synergistic antibacterial activity against NDM-1 producing Escherichia coli assessed as MIC of meropenem at 32 ug/ml by broth microdilution method. It is filed as functional. Conditions: dose 32 µg/ml.
Series [20] has as its system HeLa. Description: Cytotoxicity in human HeLa cells assessed as reduction in cell viability upto 250 uM incubated for 72 hrs by MTT assay. It is filed as cell-based. On the technique in general: Tetrazolium assays rely on reduction of a dye to a coloured formazan, in cell work by metabolically active cells.
A short description of series [21]: Inhibition of beta-lactamase L1 (unknown origin) expressed in Escherichia coli BL21(DE3) using nitrocefin as substrate by measuring substrate hydrolysis at 100 uM preincubated for 30 mins by spectrophotometric analysis. The essentials: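 Enzyme 0.2–0.8 nM in 25 mM HEPES pH 7.5 with 50 μM ZnCl2 final, pre-incubated 30 min at 21 °C with inhibitor (100 μM screen). Nitrocefin 100 μM final, read at 482 nm, 30 °C. Residual activity vs three uninhibited samples; Ki (1–100 μM inhibitor) from Hanes linearization, competitive model. Triplicate.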

For `Oc1ccc(/C=N/n2c(-c3ccc(-c4ccccc4)cc3)n[nH]c2=S)c(O)c1`, the inhibition entry in series [1], in [7], in series [9], in [14], in series [15] and in [21] was “inactive” throughout. For the same compound, the MIC in the series on Escherichia coli [2] is more than 256 µg/mL; in the series on Escherichia coli [4] it was 4 µg/mL; with Escherichia coli [5], more than 256 µg/mL; in the series with Escherichia coli [6], more than 256 µg/mL; with Escherichia coli [10] it was 4 µg/mL; in the series with Escherichia coli [11], 8 µg/mL. Besides, the minimal inhibitory concentration (MIC) in the series on Escherichia coli [13] is more than 256 µg/mL; in the series with Escherichia coli [17] it was 8 µg/mL; with Escherichia coli [19], 16 µg/mL. The Activity entry in the series on HeLa [3], in the series on HUVEC and with HeLa [20] was “Non-Toxic” throughout. The Ki in [8] is 2000 nM; in series [18], 1800 nM. Also, the inhibition zone (IZ) in series [12] came out at 15 mm; in series [16], 14 mm.

The term MIC denotes the lowest concentration that inhibits growth of the organism. The Ki is a dissociation constant, usually derived from enzyme kinetics or from competition with a known ligand. High values mean a looser hold on the target, low ones a stronger hold on the target.
